Only some compounds are listed: those with a hit (about 1.2% of all), similar ones and a draw of the others.
Rin1-Abl PPI inh: human Rin1-Abl interaction inhibition; P00519+Q13671; TR-FRET Rin1/Abl binding, biochemical; inhibition, % at 7.35 µM; 0.4% of 360,000 active; AID 588664; in the data active = inhibition above about 5%, passing the limit was not always enough
Target sequence (P00519 whole entry, looked up): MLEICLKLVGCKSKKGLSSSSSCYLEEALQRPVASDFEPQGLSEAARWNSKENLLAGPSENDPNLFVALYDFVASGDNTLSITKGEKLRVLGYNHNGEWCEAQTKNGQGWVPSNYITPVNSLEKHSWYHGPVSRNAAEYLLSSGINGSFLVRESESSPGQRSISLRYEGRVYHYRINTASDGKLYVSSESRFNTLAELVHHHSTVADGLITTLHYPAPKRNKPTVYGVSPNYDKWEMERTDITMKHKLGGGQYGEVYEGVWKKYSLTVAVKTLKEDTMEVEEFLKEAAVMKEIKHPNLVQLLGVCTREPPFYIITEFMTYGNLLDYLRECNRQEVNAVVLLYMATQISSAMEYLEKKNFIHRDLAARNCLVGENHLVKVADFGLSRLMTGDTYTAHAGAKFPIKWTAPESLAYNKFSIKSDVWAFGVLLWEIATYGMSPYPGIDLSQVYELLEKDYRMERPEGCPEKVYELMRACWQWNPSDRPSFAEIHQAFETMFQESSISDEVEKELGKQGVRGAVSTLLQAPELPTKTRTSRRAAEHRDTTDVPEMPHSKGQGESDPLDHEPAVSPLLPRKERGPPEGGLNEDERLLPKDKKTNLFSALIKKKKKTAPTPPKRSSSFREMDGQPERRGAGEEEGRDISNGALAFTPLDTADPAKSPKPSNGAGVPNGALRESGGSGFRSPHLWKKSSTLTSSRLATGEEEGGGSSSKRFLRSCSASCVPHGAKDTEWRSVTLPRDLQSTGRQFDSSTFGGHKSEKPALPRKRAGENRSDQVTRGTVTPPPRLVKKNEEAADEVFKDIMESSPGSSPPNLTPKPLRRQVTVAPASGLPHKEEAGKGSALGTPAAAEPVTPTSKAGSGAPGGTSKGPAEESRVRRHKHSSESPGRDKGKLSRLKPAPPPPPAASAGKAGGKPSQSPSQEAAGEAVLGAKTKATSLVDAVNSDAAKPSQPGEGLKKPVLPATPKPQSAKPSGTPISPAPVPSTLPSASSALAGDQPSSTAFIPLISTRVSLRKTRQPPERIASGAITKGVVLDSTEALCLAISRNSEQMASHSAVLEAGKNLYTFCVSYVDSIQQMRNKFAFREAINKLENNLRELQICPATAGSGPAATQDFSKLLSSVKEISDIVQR
Target sequence (Q13671 whole entry, looked up): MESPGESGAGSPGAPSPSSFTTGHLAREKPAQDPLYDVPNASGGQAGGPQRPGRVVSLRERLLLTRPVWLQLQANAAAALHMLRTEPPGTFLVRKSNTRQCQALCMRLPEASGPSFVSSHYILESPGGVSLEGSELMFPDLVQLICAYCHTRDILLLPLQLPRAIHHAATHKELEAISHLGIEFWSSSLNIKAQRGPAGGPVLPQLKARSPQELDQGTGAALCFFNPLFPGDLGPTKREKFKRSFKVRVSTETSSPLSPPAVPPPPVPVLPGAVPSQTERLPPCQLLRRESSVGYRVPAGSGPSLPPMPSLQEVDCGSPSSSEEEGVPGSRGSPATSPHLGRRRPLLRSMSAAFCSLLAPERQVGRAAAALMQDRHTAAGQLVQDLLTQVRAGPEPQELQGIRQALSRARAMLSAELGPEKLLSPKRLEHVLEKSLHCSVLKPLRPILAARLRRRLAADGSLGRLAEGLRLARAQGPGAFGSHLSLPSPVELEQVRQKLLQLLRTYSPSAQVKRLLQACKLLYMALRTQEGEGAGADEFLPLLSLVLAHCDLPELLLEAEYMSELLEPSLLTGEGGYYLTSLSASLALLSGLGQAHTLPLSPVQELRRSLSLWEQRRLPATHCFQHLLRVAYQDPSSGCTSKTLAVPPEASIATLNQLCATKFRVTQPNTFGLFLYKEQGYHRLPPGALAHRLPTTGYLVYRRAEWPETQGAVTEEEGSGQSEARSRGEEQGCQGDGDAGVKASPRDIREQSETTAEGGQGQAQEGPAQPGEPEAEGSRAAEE
GalR3 antag: blocks the human galanin receptor 3; 0.44% of 360,000 active; O60755; HEK293 GalR3-CNG cAMP membrane potential fluorescence; galR3 body fused to GalR1 C-terminus; inhibition, % at 3 µM;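 active = inhibition above the screen-wide average plus 3 SD, cut at about 13% in these data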;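 also: forskolin and galanin both at EC90 stimulate the cells; cAMP rise reported by CNG channel membrane potential dye signal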
ASAP1 GAP inh: ASAP1 ArfGAP inhibition; Q9ULH1; ASAP1-stimulated ARF1 GTP hydrolysis, GDP FP detection; inhibition, % at 16.5 µM; 0.19% of 360,000 active; in the data active = inhibition above about 25%
ARFGAP1 inhibitor: inhibits rat ARF GTPase activating protein 1. Arfgap1-stimulated ARF1 GTP hydrolysis, GDP FP detection. inhibition, % at 16.5 µM. 0.26% of 360,000 active. AID 651572;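 active = inhibition above a per-plate limit, mean inhibition of low control wells plus 3 SD, cut at about 25% in these data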
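System: truncated rat Arfgap1 GAP domain / Benchmarks: high control wells lacking Arfgap1, low control full reaction with DMSO / Times: compound-enzyme preincubation 20 min, reaction 120 min, detection 60 min, 25 °C / Repeats: one replicate per compound / Also added: human ARF1(Δ1-17)-GTP substrate / Measured by: Tracer-displacement fluorescence polarization with EDTA stop, 620/688 nm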
Rin1 Abl conf: Rin1-Abl interaction inhibition confirmation; 49% of 1,300 active; inhibition, % at 7.35 µM; shares compounds with Rin1-Abl PPI inh; TR-FRET Rin1-Abl binding, purified proteins
GFP quencher: GFP fluorescence interference artifact. shares compounds with Rin1-Abl PPI inh. inhibitors/quenchers counterscreen. inhibition, % at 6.75 µM. 8.5% of 1,300 active;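 also: ABL1-eGFP fusion protein alone without its partner RIN1-SBP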
GFP quench dose: GFP fluorescence interference dose response. AID 602182. GFP fluorescence interference/quenching counterscreen. IC50, µM. shares compounds with Rin1-Abl PPI inh. 230 tested, under 10 active; call rule not given here;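 also: ABL1-eGFP fusion protein alone without its RIN1 binding partner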
Large screens that a line does not name were inactive (follow-up assays come after a bar, where shown). Rule as the data show it, unless noted: active = inhibition above about 6.5%; inactive = the rest.

C[C@H](CO)N1C[C@H](C)[C@H](CN(C)C(=O)Nc2cccc3ccccc23)Oc2ncc(Br)cc2C1=O	none (no result: Rin1-Abl PPI inh)
O=c1cc(-c2ccc(O)c(O)c2)oc2cc(O)c(C3OC(CO)C(O)C(O)C3O)c(O)c12 (stereo not given)	Rin1-Abl PPI inh 27.2 | Rin1 Abl conf 33.4 | GFP quencher 8.9
COCCN(C(=O)COC(=O)CCOc1ccccc1)c1c(N)n(Cc2ccccc2)c(=O)[nH]c1=O	none (no result: GalR3 antag, ASAP1 GAP inh, ARFGAP1 inhibitor)
COc1ccccc1N=Nc1ccc(O)c2ncccc12	Rin1-Abl PPI inh 8.7 | Rin1 Abl conf inactive | GFP quencher 12
CC(C)c1nc2oc3c(=O)[nH]cnc3c2c2c1COC(C)(C)C2	none
COc1ccc(CN=CC2=C(O)CNC2=O)cc1	Rin1-Abl PPI inh 34.1 | Rin1 Abl conf 43.3 | GFP quencher inactive
CCC(c1nc2ccccc2c(=O)n1CCCn1ccnc1)N1C(=O)c2ccccc2C1=O (stereo not given)	Rin1-Abl PPI inh 15.0 | Rin1 Abl conf 21.0 | GFP quencher inactive | GFP quench dose inactive
O=C1N(c2cccc(Cl)c2)C(c2ccccc2)N2CCCN12 (stereo not given)	Rin1-Abl PPI inh 17.1 | Rin1 Abl conf 24.4 | GFP quencher inactive | GFP quench dose inactive
COc1cc(CNCCc2ccccc2F)ccc1OCc1ccc(Cl)nc1	Rin1-Abl PPI inh 7.5 | Rin1 Abl conf 7.2 | GFP quencher inactive
COCc1[nH]nc2c1C(c1cccc(C(F)(F)F)c1)N(c1ccc(OC)cc1)C2=O (stereo not given)	none (no result: Rin1-Abl PPI inh)
CC[C@]12c3[nH]c4ccc(OC)cc4c3CCN1C(=O)C(CC(=O)NC/C=C(\C)CCC=C(C)C)C[C@@H]2C(=O)N1CCN(C(=O)c2ccco2)CC1 (stereo not given in full)	Rin1-Abl PPI inh 11 | Rin1 Abl conf inactive | GFP quencher inactive
Cc1ccc(C(=O)NC2(O)C(=O)c3ccccc3C2=O)cc1C	Rin1-Abl PPI inh 11.7 | Rin1 Abl conf 15.9 | GFP quencher inactive
Cc1cc(C(=O)COC(=O)c2ccc(O)cc2)c(C)n1CC1CCCO1 (stereo not given)	none
CCOC(=O)c1ccc(NC(=O)CN(C)S(=O)(=O)c2ccc(OC)cc2)cc1	Rin1-Abl PPI inh 8.0 | Rin1 Abl conf inactive | GFP quencher inactive
Cc1cc(Br)c2nc(-c3ccc(F)cc3)c(Cc3cccc(Cl)c3)n2c1	none (no result: Rin1-Abl PPI inh)
O=C(N[C@H](C(=O)N1CCC[C@H]1C(=O)NCCc1ccccc1Cl)c1ccccc1)c1cccs1	none (no result: Rin1-Abl PPI inh)
O=c1cc(SCc2ccccc2)nc[nH]1	Rin1-Abl PPI inh 88.8 | Rin1 Abl conf 98.4 | GFP quencher inactive | GFP quench dose inactive
Cc1coc2c(C)c3oc(=O)c(CCC(=O)N4C[C@H]5C[C@@H](C4)c4cccc(=O)n4C5)c(C)c3cc12	none
Cc1nn(C)c(Cl)c1/C=N/OC(=O)c1ccc(F)cc1	none
CCc1cc2c(nc1CC)CCCN2S(=O)(=O)c1ccc(C(F)(F)F)cc1	none (no result: Rin1-Abl PPI inh)
Cc1cc2c(nc1C)CCCN2S(=O)(=O)c1ccc(C(F)(F)F)cc1	none (no result: Rin1-Abl PPI inh)
COCc1cc(CN2CCCC2)c(O)c2ncccc12	Rin1-Abl PPI inh 22 | Rin1 Abl conf inactive | GFP quencher inactive
C[n+]1c(-c2ccccc2)cc2c(=Cc3ccccc3)c3ccccc3n21	Rin1-Abl PPI inh 12.7 | Rin1 Abl conf inactive | GFP quencher inactive
COc1ccccc1N1CCN(Cc2cc(Br)c(O)c3ncccc23)CC1	Rin1-Abl PPI inh 9.7 (no result: GalR3 antag) | Rin1 Abl conf inactive | GFP quencher inactive
COC(=O)CCCCC1SCC2NC(=O)NC21 (stereo not given)	Rin1-Abl PPI inh 11.9 | Rin1 Abl conf 16.1 | GFP quencher inactive
CCOC(=O)N1CCC(N2C(=O)c3ccccc3C2Nc2ccc(S(=O)(=O)N(CC)CC)cc2)CC1 (stereo not given)	Rin1-Abl PPI inh 10.6 | Rin1 Abl conf 10.0 | GFP quencher inactive
Cc1nc(CN2CCC(c3ccccc3)CC2)cc(=O)[nH]1	none
Clc1ccc(C2[C@H]3CN(Cc4cccnc4)[C@H](c4ccccc4)C34CC2(c2cccnc2)C4)cn1 (stereo not given in full)	Rin1-Abl PPI inh 58.8 | Rin1 Abl conf 71.7 | GFP quencher inactive
COC(=O)[C@]12C[C@H](CC(=O)N3CCSCC3)C(=O)N(Cc3ccc4c(c3)OCO4)C1=C[C@H](COCc1ccccc1)O[C@@H]2C	none (no result: Rin1-Abl PPI inh)
Cc1ccccc1N1CC(C(=O)Nc2ccc(S(=O)(=O)N3CCOCC3)cc2)CC1=O (stereo not given)	none
CN(C)S(=O)(=O)c1ccc(NC(=O)COc2ncnc3c2cnn3-c2ccccc2)cc1	Rin1-Abl PPI inh 6.8 | Rin1 Abl conf inactive | GFP quencher inactive
O=c1c(O)cccc2cc(O)c(O)c(O)c12	Rin1-Abl PPI inh 42.9 | Rin1 Abl conf 39.1 | GFP quencher 33.2
COc1ccc(CNC(=O)CCSCc2cccc(Cl)c2)c(OC)c1	Rin1-Abl PPI inh 5.2 | Rin1 Abl conf inactive | GFP quencher inactive
Nc1nc2c(ncn2[C@@H]2O[C@H](C(=O)NCC3CCCCC3)[C@@H](O)[C@H]2O)c(=O)[nH]1	none (no result: Rin1-Abl PPI inh)
COC(=O)c1ccc(COC(=O)c2ccc(-n3cnnn3)cc2)o1	Rin1-Abl PPI inh 22.9 | Rin1 Abl conf 20.3 | GFP quencher inactive | GFP quench dose inactive
CCN=C1NC(c2ccc(Cl)cc2)C(C(=O)OC)=C(C)N1Cc1cccc(C(F)(F)F)c1 (stereo not given)	none (no result: Rin1-Abl PPI inh)
COc1ccc(C2=NOC(C)(c3nnc(-c4ccncc4)o3)C2)cc1 (stereo not given)	Rin1-Abl PPI inh 12.2 | Rin1 Abl conf inactive | GFP quencher inactive
Cc1[nH][nH]c(=O)c1C(c1c(C)[nH][nH]c1=O)c1cn(Cc2ccc(Cl)c(Cl)c2)c2ccccc12	Rin1-Abl PPI inh 14.2 | Rin1 Abl conf inactive | GFP quencher inactive
COC(=O)N1C[C@H](OC)[C@H]2C[C@@H]1c1ccccc1O2	none (no result: Rin1-Abl PPI inh)
CCC(=O)Nc1ccc(Br)c(Cl)c1	none
CCN(CC)S(=O)(=O)c1ccc(S(=O)(=O)N2CCC(C(=O)NC3CCN(Cc4ccccc4)CC3)CC2)cc1	none (no result: GalR3 antag, ASAP1 GAP inh, ARFGAP1 inhibitor)
Fc1ccc(-c2nc3c4ccccc4ccn3c2Cc2ccccc2C(F)(F)F)cc1	none (no result: GalR3 antag, ASAP1 GAP inh, ARFGAP1 inhibitor)
Cc1ccc(C2=NOC(C)(c3nnc(-c4ccncc4)o3)C2)cc1 (stereo not given)	Rin1-Abl PPI inh 15.5 | Rin1 Abl conf inactive | GFP quencher inactive
COc1ccc(OCC2CN(Cc3ccccc3)S(=O)(=O)CCO2)cc1 (stereo not given)	none (no result: Rin1-Abl PPI inh)
c1ccc2[nH]c(SCc3cn4ccccc4n3)nc2c1	Rin1-Abl PPI inh 5.6 | Rin1 Abl conf inactive | GFP quencher inactive
COc1ccc(-c2ncn(CCc3ccccc3OC)c2CC(C)C)cc1	none (no result: Rin1-Abl PPI inh)
Cc1ccc(C)c(SCC(=O)OCC(=O)Nc2ncc(C(F)(F)F)cc2Cl)c1	Rin1-Abl PPI inh 9.1 | Rin1 Abl conf inactive | GFP quencher inactive

From PubChem BioAssay
